Active and inactive are the calls of the source. No cut-off for these calls is given here.
Tests used:
[1] = test system: SNB-19; assay: Growth inhibition of human SNB19 cells; type: functional
Outline: (§1)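 NCI-60 panel SRB assay. Cells in RPMI 1640 with 5% FBS and 2 mM L-glutamine, plated at 5,000-40,000 cells/well and grown 24 h before dosing; time-zero plates TCA-fixed. Five concentrations (10-fold or ½ log dilutions, from DMSO stock) applied for 48 h at 37°C. TCA fixation (16% final for suspension cells), SRB stain, absorbance 515 nm; GI50 from net protein increase versus control.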

[2] = test system: OVCAR-8; assay: Growth inhibition of human OVCAR8 cells; type: functional
Outline: (§2)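 NCI-60 cell lines grown in RPMI 1640 with 5% FBS and 2 mM L-glutamine, plated at 5,000–40,000 cells/well and preincubated 24 h. Time-zero plates were TCA-fixed. Drug was given at five concentrations (10-fold or ½-log dilutions from DMSO stock) for 48 h at 37°C. Cells were TCA-fixed, stained with SRB, and read at 515 nm. GI50 is where [(Ti−Tz)/(C−Tz)]×100 = 50.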

[3] = test system: K562; assay: Growth inhibition of human K562 cells; type: functional; outline: as §2
[4] = Growth inhibition of human NCI60 cells; type: functional; outline: as §2
[5] = test system: NCI/ADR-RES; assay: Growth inhibition of human NCI/ADR-RES cells; type: functional; outline: as §2
[6] = test system: NCI-H23; assay: Growth inhibition of human NCI-H23 cells; type: functional; outline: as §2
[7] = test system: HCT-116; assay: Growth inhibition of human HCT116 cells; type: functional; outline: as §2
[8] = Growth inhibition of human […] cells; type: functional; outline: as §2
[9] = test system: NCI-H226; assay: Growth inhibition of human NCI-H226 cells; type: functional; outline: as §2
[10] = test system: U-251; assay: Growth inhibition of human U251 cells; type: functional; outline: as §1
[11] = test system: PC-3; assay: Growth inhibition of human PC3 cells; type: functional; outline: as §2
[12] = test system: A549; assay: Growth inhibition of human A549 cells; type: functional; outline: as §2
[13] = test system: EKVX; assay: Growth inhibition of human EKVX cells; type: functional; outline: as §2
[14] = test system: MDA-MB-435; assay: Growth inhibition of human MDA-MB-435 cells; type: functional; outline: as §2
[15] = test system: Malme-3M; assay: Growth inhibition of human MALME-3M cells; type: functional; outline: as §2
[16] = test system: 786-0; assay: Growth inhibition of human 786-0 cells; type: functional; outline: as §2
[17] = test system: SF-539; assay: Growth inhibition of human SF539 cells; type: functional; outline: as §2
[18] = test system: A498; assay: Growth inhibition of human A498 cells; type: functional; outline: as §2
[19] = test system: OVCAR-3; assay: Growth inhibition of human OVCAR3 cells; type: functional; outline: as §2
[20] = test system: NCI-H460; assay: Cytotoxicity against human NCI-H460 cells assessed as cell death at 50 nM after 12 hrs by Hoechst-33342 staining and propidium iodide staining; type: functional, cell-based; conditions: NCI-H460, 12 h
Outline: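 NCI-H460 cells were seeded at 50,000 cells/well for 12 h, then exposed 12 h in serum-free medium (DMSO <0.1%). Cells were stained with Hoechst 33342 (10 µg/ml) and propidium iodide (20 µg/ml) for 30 min at 37°C. Condensed or fragmented nuclei were scored by fluorescence microscopy, and apoptotic index = apoptotic/total nuclei ×100. Duplicate wells, ≥3 runs (N = 6).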

[21] = test system: MDA-MB-231; assay: Growth inhibition of human MDA-MB-231 cells; type: functional; outline: as §2
[22] = test system: SR; assay: Growth inhibition of human SR cells; type: functional; outline: as §1
[23] = test system: IGROV-1; assay: Growth inhibition of human IGROV1 cells; type: functional; outline: as §2
[24] = test system: OVCAR-4; assay: Growth inhibition of human OVCAR4 cells; type: functional; outline: as §2
[25] = test system: SK-MEL-2; assay: Growth inhibition of human SK-MEL-2 cells; type: functional; outline: as §2
[26] = test system: SF-295; assay: Growth inhibition of human SF295 cells; type: functional; outline: as §2
[27] = test system: KM12; assay: Growth inhibition of human KM12 cells; type: functional; outline: as §2
[28] = test system: NCI-H522; assay: Growth inhibition of human NCI-H522 cells; type: functional; outline: as §2
[29] = test system: SK-MEL-5; assay: Growth inhibition of human SK-MEL-5 cells; type: functional; outline: as §1
[30] = test system: CAKI-1; assay: Growth inhibition of human Caki1 cells; type: functional; outline: as §2
[31] = test system: DU-145; assay: Growth inhibition of human DU145 cells; type: functional; outline: as §2
[32] = test system: HL-60(TB); assay: Growth inhibition of human HL-60(TB) cells; type: functional; outline: as §2
[33] = test system: OVCAR-5; assay: Growth inhibition of human OVCAR5 cells; type: functional; outline: as §2
[34] = test system: COLO 205; assay: Growth inhibition of human COLO205 cells; type: functional; outline: as §2
[35] = test system: UO-31; assay: Growth inhibition of human UO31 cells; type: functional; outline: as §1
[36] = test system: NCI-H322M; assay: Growth inhibition of human NCI-H322M cells; type: functional; outline: as §2
[37] = test system: BT-549; assay: Growth inhibition of human BT549 cells; type: functional; outline: as §2
[38] = test system: NCI-H460; assay: Growth inhibition of human NCI-H460 cells; type: functional; outline: as §2
[39] = test system: LOX IMVI; assay: Growth inhibition of human LOXIMVI cells; type: functional; outline: as §2
[40] = test system: SW-620; assay: Growth inhibition of human SW620 cells; type: functional; outline: as §1
[41] = test system: TK-10; assay: Growth inhibition of human TK10 cells; type: functional; outline: as §1
[42] = test system: HOP-92; assay: Growth inhibition of human HOP92 cells; type: functional; outline: as §2
[43] = test system: HCT-15; assay: Growth inhibition of human HCT15 cells; type: functional; outline: as §2
[44] = test system: CCRF-CEM; assay: Growth inhibition of human CCRF-CEM cells; type: functional; outline: as §2
[45] = test system: RXF 393; assay: Growth inhibition of human RXF393 cells; type: functional; outline: as §2
[46] = test system: SN12C; assay: Growth inhibition of human SN12C cells; type: functional; outline: as §1
[47] = test system: ACHN; assay: Growth inhibition of human ACHN cells; type: functional; outline: as §2
[48] = test system: T47D; assay: Growth inhibition of human T47D cells; type: functional; outline: as §1
[49] = test system: SK-OV-3; assay: Growth inhibition of human SKOV3 cells; type: functional; outline: as §1
[50] = test system: HT-29; assay: Growth inhibition of human HT-29 cells; type: functional; outline: as §2
[51] = test system: SNB-75; assay: Growth inhibition of human SNB75 cells; type: functional; outline: as §1
[52] = test system: M14; assay: Growth inhibition of human M14 cells; type: functional; outline: as §2
[53] = test system: NCI-H460; assay: Induction of apoptosis human NCI-H460 cells assessed as cellular degradation at 50 nM after 12 hrs by Hoechst-33342 staining; type: functional
Outline: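 NCI-H460 seeded 50,000 cells/well for 12 h, then exposed 12 h in serum-free medium (DMSO <0.1%). Stained 30 min at 37°C with 10 µg/ml Hoechst 33342 plus 20 µg/ml propidium iodide. Condensed or fragmented nuclei scored by fluorescence microscopy; apoptotic index = apoptotic/total nuclei ×100. 2 replicate wells, ≥3 runs (N = 6).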

[54] = test system: SF-268; assay: Growth inhibition of human SF268 cells; type: functional; outline: as §2
[55] = test system: MDA-N; assay: Growth inhibition of human MDA-N cells; type: functional; outline: as §2
[56] = test system: HCC 2998; assay: Growth inhibition of human HCC2998 cells; type: functional; outline: as §2
[57] = test system: HOP-62; assay: Growth inhibition of human HOP62 cells; type: functional; outline: as §2
[58] = test system: UACC-257; assay: Growth inhibition of human UACC257 cells; type: functional; outline: as §1
[59] = test system: UACC-62; assay: Growth inhibition of human UACC62 cells; type: functional; outline: as §1
[60] = test system: SK-MEL-28; assay: Growth inhibition of human SK-MEL-28 cells; type: functional; outline: as §1
[61] = test system: MOLT-4; assay: Growth inhibition of human MOLT4 cells; type: functional; outline: as §2
[62] = test system: MCF7; assay: Growth inhibition of human MCF7 cells; type: functional; outline: as §2
[63] = Growth inhibition of human Hs 578T cells; type: functional; outline: as §2
[64] = test system: NCI-H460; assay: Growth inhibition of human NCI-H460 cells after 48 hrs by MTT assay; type: functional; conditions: NCI-H460, 48 h
Outline: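 NCI-H460 cells in RPMI 1640 with 10% FBS were seeded at 10,000 cells/well for 12 h. Drug was diluted 1000× from DMSO into 1% FBS medium (DMSO <0.1%). Time-course runs used 50 nM; dose–response runs used 48 h exposure. Viability was read by MTT (4 h), with formazan dissolved in DMSO for 45 min and read at 562 nm. Triplicate wells, ≥3 runs (N = 9), two-way ANOVA.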

C[C@@H]1O[C@@H](O[C@H]2CC[C@@]3(C)[C@H](CC[C@@H]4[C@@H]3CC[C@]3(C)[C@@H](C5=CC(=O)OC5)CC[C@]43O)C2)[C@H](O)[C@H](O)[C@H]1O
GI50 [1]: < 10 nM
GI50 [2]: < 10 nM
GI50 [3]: < 10 nM
GI50 [4]: 1 nM
GI50 [5]: < 10 nM
GI50 [6]: < 10 nM
GI50 [7]: < 10 nM
GI50 [8]: < 10 nM
GI50 [9]: < 10 nM
GI50 [10]: < 10 nM
GI50 [11]: < 10 nM
GI50 [12]: < 10 nM
GI50 [13]: < 10 nM
GI50 [14]: < 10 nM
GI50 [15]: < 10 nM
GI50 [16]: < 10 nM
GI50 [17]: < 10 nM
GI50 [18]: < 10 nM
GI50 [19]: < 10 nM
IC50 [20]: 46.7 nM
GI50 [21]: < 10 nM
GI50 [22]: < 10 nM
GI50 [23]: < 10 nM
GI50 [24]: < 10 nM
GI50 [25]: < 10 nM
GI50 [26]: < 10 nM
GI50 [27]: < 10 nM
GI50 [28]: < 10 nM
GI50 [29]: < 10 nM
GI50 [30]: < 10 nM
GI50 [31]: < 10 nM
GI50 [32]: < 10 nM
GI50 [33]: < 10 nM
GI50 [34]: < 10 nM
GI50 [35]: < 10 nM
GI50 [36]: < 10 nM
GI50 [37]: < 10 nM
GI50 [38]: < 10 nM
GI50 [39]: < 10 nM
GI50 [40]: < 10 nM
GI50 [41]: < 10 nM
GI50 [42]: < 10 nM
GI50 [43]: < 10 nM
GI50 [44]: < 10 nM
GI50 [45]: < 10 nM
GI50 [46]: < 10 nM
GI50 [47]: < 10 nM
GI50 [48]: < 10 nM
GI50 [49]: < 10 nM
GI50 [50]: < 10 nM
GI50 [51]: < 10 nM
GI50 [52]: < 10 nM
Activity [53]: Active
Activity ([53]; record 2): 45.8%
GI50 [54]: < 10 nM
GI50 [55]: < 10 nM
GI50 [56]: < 10 nM
GI50 [57]: < 10 nM
GI50 [58]: < 10 nM
GI50 [59]: < 10 nM
GI50 [60]: < 10 nM
GI50 [61]: < 10 nM
GI50 [62]: < 10 nM
GI50 [63]: < 10 nM

C[C@H]1O[C@@H](O[C@H]2CC[C@@]3(C)[C@H](CC[C@@H]4[C@@H]3CC[C@]3(C)[C@@H](C5=CC(=O)OC5)CC[C@]43O)C2)C[C@H](O)[C@@H]1O
growth inhibition (GI) [2]: Active
GI50 [4]: 25 nM
growth inhibition (GI) [7]: Active
growth inhibition (GI) [12]: Active
growth inhibition (GI) [16]: Active
growth inhibition (GI) [18]: Active
growth inhibition (GI) [19]: Active
IC50 [20]: 74.8 nM
growth inhibition (GI) [30]: Active
growth inhibition (GI) [31]: Active
growth inhibition (GI) [35]: Active
growth inhibition (GI) [38]: Active
growth inhibition (GI) [41]: Active
growth inhibition (GI) [45]: Active
growth inhibition (GI) [46]: Active
growth inhibition (GI) [47]: Active
GI50 [64]: 3.8 nM
Activity [53]: 28.8%
growth inhibition (GI) [61]: Active

Reference: ChEMBL document CHEMBL1649102, “Stereochemical survey of digitoxin monosaccharides: new anticancer analogues with enhanced apoptotic activity and growth inhibitory effect on human non-small cell lung cancer cell” (ACS Med Chem Lett, 2011)
